Measurements taken from PubChem BioAssay AID488914 (Broad Institute, 2010).
Inconclusive results are not listed. Active and inactive are the calls of the source.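 How the source made its calls: active means compounds raising caspase signal whose fitted half-maximal concentration lies at or below their highest valid tested dose; inconclusive means flat curve at 30 to 70% activity, or unreliable fit; inactive means the rest.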

Legend:
[1] = system: MEWO cells TSA-primed, caspase-Glo luminescence, 3 h; assay: Caspase-Glo signal, A1-expressing MEWO cells – cell-based, Trichostatin A priming, dry powder, A1 (Bcl2-A1) inhibitor project, dose response (AID 488914)
Procedure, shortened: (§1)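 Test system: Human MEWO cells with A1 expression, Trichostatin A primed | Technique: Caspase-Glo luminescence, reagent diluted 1:1 in 50 mM HEPES | Medium: RPMI-1640 plus 10% FBS | Read-out: Caspase activity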

[2] = as above; conditions: MEWO cells TSA-primed, caspase-Glo luminescence, 3 h; at 135 µM (top of the series)
Procedure, shortened: as §1

SMILES | AC50 [1] | caspase activation [2]
CC(=O)N[C@H]1[C@H](O[C@H]2CC[C@@]3(C)C(CC[C@]4(C)C3CC=C3[C@@H]5CC(C)(C)CC[C@]5(C(=O)OC5OCC(O)C(O)C5O)C(O)C[C@]34C)C2(C)C)O[C@H](COC2OCC(O)C(OC3OCC(O)C(O)C3O)C2O)[C@@H](O[C@@H]2O[C@@H](C)[C@H](O)[C@@H](O)[C@H]2O[C@@H]2O[C@@H](C)[C@H](O)[C@@H](O)[C@H]2O)[C@@H]1O (stereo not given in full) | 6.81 µM | 
Cc1ccc(CS(=O)(=O)c2ncc(Cl)c(C(=O)Nc3nnc(C(C)C)s3)n2)cc1 |  | -9.39% (inactive)
COc1cc(/C=C(/C#N)c2nc3ccccc3[nH]2)ccc1OCC(=O)Nc1ccccc1C(C)C |  | 2.25% (inactive)
Cc1ccc(Sc2c([N+](=O)[O-])c(=O)n(C)c3ccccc23)cc1 | 16.8 µM | 
C=C1[C@@H](C)[C@H]2[C@H](Cc3ccccc3)NC(=O)[C@]23OC(=O)/C=C\[C@H](O)CCC[C@@H](C)C/C=C/[C@H]3[C@@H]1O | 2.29 µM | 
CCSc1nnc(NC(=O)c2nc(S(=O)(=O)Cc3ccc(F)cc3)ncc2Cl)s1 |  | -10.5% (inactive)
Cc1cccc(CS(=O)(=O)c2ncc(Cl)c(C(=O)Nc3nnc(C(C)C)s3)n2)c1 |  | -9.05% (inactive)
CCc1nnc(NC(=O)c2nc(S(=O)(=O)Cc3ccccc3)ncc2Cl)s1 |  | -6.87% (inactive)
COc1ccc(N(C(=O)CCl)C(C(=O)NCCc2ccccc2)c2cccs2)cc1Cl (stereo not given) | 10.6 µM | 
O=C(CCl)N=c1sccn1Cc1ccccc1Cl |  | 3.57% (inactive)
Cc1c(CCOC(=O)c2ccc(N3CCOCC3)c([N+](=O)[O-])c2)sc[n+]1CC#N | 13.1 µM | 
COc1cccc(C(=O)C(C#N)=C(SC)SC)c1 | 0.92 µM | 
O=C(Oc1cccc(/C=N/Nc2nc(Nc3ccccc3)nc(N3CCOCC3)n2)c1)c1ccco1 | 6.87 µM | 
CC(C)(C)n1nc(-c2ccc(Cl)cc2)c2c(N)ncnc21 | > 135 µM (inactive) | 
C=C1[C@@H](C)[C@H]2[C@H](Cc3ccccc3)NC(=O)[C@]23[C@H](OC(C)=O)/C=C/[C@](C)(O)C(=O)[C@@H](C)C/C=C/[C@H]3[C@@H]1O |  | 5.7% (inactive)
C/C1=C/C(=O)O[C@@H]2C[C@@H](CC[C@H](C)/C=C\CC1)O[C@@](O)(C1CSC(=O)N1)C2 (stereo not given in full) | 0.632 µM | 
Nc1nc(F)nc2c1ncn2[C@@H]1O[C@H](CO)[C@@H](O)[C@H]1O |  | -2.16% (inactive)
Cn1c(=NC(=O)CCl)sc2ccccc21 |  | -6.3% (inactive)
CCOC(=O)CSC1=N/C(=C/c2ccc(-n3cncn3)cc2)C(=O)N1C(C)=O | 4.12 µM | 
Cc1cc(C(=O)CCl)c(C)n1CCc1ccc(Cl)cc1 | 77.8 µM | 
